Assay results of several laboratories.
EGFR del752-759: Epidermal growth factor receptor (EGFR, Homo sapiens, UniProt P00533, del752-759)
EGFR A750P/del747-749: Epidermal growth factor receptor (EGFR, Homo sapiens, UniProt P00533, A750P/del747-749)
EGFR: Epidermal growth factor receptor (EGFR, Homo sapiens, UniProt P00533)
EGFR T790M: Epidermal growth factor receptor (EGFR, Homo sapiens, UniProt P00533, T790M)
EGFR del747-752/P753S: Epidermal growth factor receptor (EGFR, Homo sapiens, UniProt P00533, del747-752/P753S)
EGFR G719C: Epidermal growth factor receptor (EGFR, Homo sapiens, UniProt P00533, G719C)
EGFR L858R: Epidermal growth factor receptor (EGFR, Homo sapiens, UniProt P00533, L858R)
EGFR L858R/T790M: Epidermal growth factor receptor (EGFR, Homo sapiens, UniProt P00533, L858R/T790M)
EGFR L861Q: Epidermal growth factor receptor (EGFR, Homo sapiens, UniProt P00533, L861Q)
EGFR del746-750: Epidermal growth factor receptor (EGFR, Homo sapiens, UniProt P00533, del746-750)
EGFR G719S: Epidermal growth factor receptor (EGFR, Homo sapiens, UniProt P00533, G719S)

`CN(C)c1nccc(-c2cnc3ncccn23)n1` has a remaining binding of 100% (EGFR del752-759; binding; 1 µM).
The remaining binding of `Cc1nccc(COC(=O)N2C[C@@H]3[C@@H](CNC(=O)c4ccc5[nH]nnc5c4)[C@@H]3C2)n1` is reported as 71% (EGFR A750P/del747-749; cell-free assay; competition with immobilised ligand; 1 µM).
With `O=C(NCCCN1CCOCC1)c1ccc(Nc2nccc(-c3cc4ccccc4s3)n2)cc1` the remaining binding was 100% (EGFR A750P/del747-749; binding; competition with immobilised ligand; 1 µM).
For `CCN(CC)Cc1cc(Nc2ccnc3cc(Cl)ccc23)ccc1O`, the remaining binding was 100% (EGFR; cell-free assay; competition with immobilised ligand; 0.1 µM).
For `CN1CCN(c2ccc(Nc3nccc(-c4cccc([N+](=O)[O-])c4)n3)cc2C(F)(F)F)CC1`, the remaining binding was 45% (EGFR T790M; binding; 10 µM).
With `CNC(=O)Nc1ccc2c(c1)CC[C@@]21OC(=O)N(CC(=O)N(Cc2ccc(F)cc2)[C@@H](C)C(F)(F)F)C1=O` the remaining binding was 64% (EGFR del747-752/P753S; cell-free assay; competition with immobilised ligand; 1 µM).
The remaining binding of `c1cnn2ncc(-c3ccnc(N4CCC45COC5)n3)c2c1` is reported as 100% (EGFR G719C; binding; 1 µM).
`CS(=O)(=O)NCC[C@H](NC(=O)c1cncc2c1cnn2-c1ccc(F)cc1)c1ccnc(S(C)(=O)=O)c1` has a remaining binding of 83% (EGFR L858R; cell-free assay; competition with immobilised ligand; 1 µM).
`O=C(c1ccc(Nc2nccc(-c3cc4ccccc4s3)n2)cc1)N1CCC(N2CCCC2)CC1` has a remaining binding of 58% (EGFR L858R/T790M; binding; competition with immobilised ligand; 1 µM).
With `CN([C@@H]1CCc2c(CC(=O)O)c3ccccc3n2C1)S(=O)(=O)c1ccc(F)cc1` the remaining binding was 100% (EGFR A750P/del747-749; cell-free assay; competition with immobilised ligand; 1 µM).
`Cc1cnc(Nc2ccc(C(=O)N3CCC(N4CCCC4)CC3)cc2)nc1-c1cc2ccccc2s1` has a remaining binding of 72% (EGFR L858R; binding; competition with immobilised ligand; 1 µM).
`CN1CCN(c2ccc(Nc3nccc(-c4ccccc4)n3)cc2C(F)(F)F)CC1` has a remaining binding of 94% (EGFR L861Q; binding; 10 µM).
For `CNC(=O)[C@@H]1CC[C@@H](n2c(-c3ccc4cnccc4c3)nc3ccc(C(=O)NCc4cccc(C(N)=O)c4)cc32)C1`, the remaining binding was 100% (EGFR; binding; competition with immobilised ligand; 1 µM).
For `O=C(Nc1c[nH]nc1C(=O)NC1CCNCC1)c1cc(F)cc(F)c1`, the remaining binding was 100% (EGFR del746-750; binding; competition with immobilised ligand; 1 µM).
For `CO[C@@H](C)c1c(Nc2ccc([C@H](N(C)C(=O)C3CCS(=O)(=O)CC3)C(F)(F)F)cc2)cnc2cc(Cl)nn12`, the remaining binding was 99% (EGFR A750P/del747-749; cell-free assay; competition with immobilised ligand; 1 µM).
`O=C(c1ccc(Nc2ncc(Cl)c(-c3ccc(Cl)s3)n2)cc1)N1CCC(N2CCCC2)CC1` gave a remaining binding of 49% (EGFR L858R/T790M; binding; competition with immobilised ligand; 1 µM).
For `COc1cnc(Nc2cccc(S(N)(=O)=O)c2)nc1N1CCN(c2ccccc2)C(=O)C1`, the remaining binding was 75% (EGFR del747-752/P753S; binding; competition with immobilised ligand; 1 µM).
`O=C(c1ccc(Nc2ncc(Cl)c(-c3cc4ccccc4s3)n2)cc1)N1CCC(N2CCCC2)CC1` has a remaining binding of 86% (EGFR A750P/del747-749; binding; competition with immobilised ligand; 1 µM).
`Cc1cnn2ncc(-c3ccnc(N(C)C)n3)c2c1` has a remaining binding of 100% (EGFR G719C; binding; 1 µM).
`O=C(NCCCN1CCOCC1)c1ccc(Nc2ncc(Cl)c(-c3ccc(Cl)s3)n2)cc1` has a remaining binding of 83% (EGFR T790M; binding; competition with immobilised ligand; 1 µM).
`COc1ncc2cc3ccccc3nc2c1C#N` has a remaining binding of 96% (EGFR del752-759; cell-free assay; competition with immobilised ligand; 5 µM).
For `F[C@@H]1CCN(c2nccc(-c3cnn4ncccc34)n2)C1`, the remaining binding was 93% (EGFR L861Q; binding; 1 µM).
The remaining binding of `O=C(N1CCS(=O)(=O)CC1)N1C[C@H](c2ccc(OC(F)(F)F)cc2)C[C@H](c2nc(C3CC3)no2)C1` is reported as 100% (EGFR T790M; cell-free assay; competition with immobilised ligand; 1 µM).
`CCN1CCN(Cc2ccc(C(=O)Nc3ccc(C)c(Oc4ccc5c(c4)CC(=O)N5)c3)cc2C(F)(F)F)CC1` gave a remaining binding of 100% (EGFR del752-759; binding; competition with immobilised ligand; 1 µM).
With `Nc1ncc2c(n1)-c1c([nH]c3ccc(C#CC4CC4)cc13)CCCC2` the remaining binding was 56% (EGFR del747-752/P753S; binding; competition with immobilised ligand; 1 µM).
With `N#Cc1ccccc1CSc1nnc2c(n1)[nH]c1ccccc12` the remaining binding was 100% (EGFR L858R; binding; competition with immobilised ligand; 10 µM).
`C[C@@H]1CN(c2cc(-c3n[nH]c4ccc(OC5(C)CC5)cc34)ncn2)C[C@H](C)O1` gave a remaining binding of 82% (EGFR L858R; cell-free assay; competition with immobilised ligand; 0.1 µM).
The remaining binding of `O=C(NCC1CCOCC1)c1n[nH]cc1NC(=O)c1c(F)cccc1F` is reported as 100% (EGFR G719S; binding; competition with immobilised ligand; 1 µM).
With `CN(C)c1ncc(F)c(-c2cnn3ncccc23)n1` the remaining binding was 100% (EGFR G719S; binding; 1 µM).
For `C[C@H](c1cccc(C#N)c1)n1cc(Cl)cc(C(N)=O)c1=N`, the remaining binding was 86% (EGFR L858R; cell-free assay; competition with immobilised ligand; 1 µM).
The remaining binding of `C[C@@H]1CCN(c2nccc(-c3cnn4ncccc34)n2)C1` is reported as 88% (EGFR del752-759; binding; 1 µM).
With `COc1cnc(Nc2cccc(S(N)(=O)=O)c2)nc1N1CCN(c2ccccc2)CC1` the remaining binding was 87% (EGFR L858R/T790M; binding; competition with immobilised ligand; 1 µM).
`COc1ccnn2ncc(-c3ccnc(N(C)C)n3)c12` gave a remaining binding of 100% (EGFR L858R; binding; 1 µM).
The remaining binding of `c1cncc(-c2cccc(Nc3nccc(NC4CCCCC4)n3)c2)c1` is reported as 38% (EGFR del746-750; binding; competition with immobilised ligand; 10 µM).
